# Source: ChEMBL document CHEMBL1154876, “Synthesis and antimicrobial studies on novel sulfonamides containing 4-azidomethyl coumarin” (2010)
# Assays:
# Format in all cases: functional
# [1] = system: Enterococcus faecalis; experiment: Antibacterial activity against Streptococcus faecalis MTCC 3382 after 18 hrs by broth microdilution method; settings: MTCC 3382, 18 h
# [2] = system: Staphylococcus aureus; experiment: Antibacterial activity against Staphylococcus aureus MTCC 3160 after 18 hrs by broth microdilution method; settings: MTCC 3160, 18 h
# [3] = system: Bacillus subtilis; experiment: Antibacterial activity against Bacillus subtilis MTCC 297 after 18 hrs by broth microdilution method; settings: MTCC 297, 18 h
# [4] = system: Pseudomonas aeruginosa; experiment: Antibacterial activity against Pseudomonas aeruginosa MTCC 1034 after 18 hrs by broth microdilution method; settings: MTCC 1034, 18 h
# [5] = system: Klebsiella pneumoniae; experiment: Antibacterial activity against Klebsiella pneumoniae MTCC 3384 after 18 hrs by broth microdilution method; settings: MTCC 3384, 18 h
# [6] = system: Escherichia coli; experiment: Antibacterial activity against Escherichia coli MTCC 1089 after 18 hrs by broth microdilution method; settings: MTCC 1089, 18 h
# [7] = system: Candida albicans; experiment: Antifungal activity against Candida albicans after 48 to 72 hrs by broth microdilution method
# Outline: (§1)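 Test compounds were prepared as 10 mg/ml DMSO stocks and serially diluted twofold in Sabouraud's dextrose broth over 500, 250, 125, 62.5, 31.25, 16, 8, 4, 2 and 1, alongside fluconazole as reference. Plates were inoculated with 1–5 × 10⁴ cfu/ml and held at 25 °C for 48–72 h. The MIC was the lowest concentration showing no visible growth.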
# [8] = system: Aspergillus fumigatus; experiment: Antifungal activity against Aspergillus fumigatus after 48 to 72 hrs by broth microdilution method; outline: as §1
# [9] = system: Aspergillus niger; experiment: Antifungal activity against Aspergillus niger after 48 to 72 hrs by broth microdilution method; outline: as §1
# [10] = system: Penicillium chrysogenum; experiment: Antifungal activity against Penicillium chrysogenum after 48 to 72 hrs by broth microdilution method; outline: as §1
# [11] = system: Mucor; experiment: Antifungal activity against Mucor fuscus after 48 to 72 hrs by broth micro dilution method; outline: as §1
# [12] = system: Fusarium oxysporum; experiment: Antifungal activity against Fusarium oxysporum after 48 to 72 hrs by broth microdilution method; outline: as §1
MIC [1],MIC [2],MIC [3],MIC [4],MIC [5],MIC [6],MIC [7],MIC [8],MIC [9],MIC [10],MIC [11],MIC [12],Structure (SMILES)
4 µg/mL,4 µg/mL,250 µg/mL,8 µg/mL,16 µg/mL,> 500 µg/mL,16 µg/mL,> 500 µg/mL,62.5 µg/mL,125 µg/mL,8 µg/mL,1 µg/mL,Cc1cc2oc(=O)cc(CN=[N+]=[N-])c2cc1S(=O)(=O)Nc1ccc(Cl)cc1[N+](=O)[O-]
2 µg/mL,16 µg/mL,> 500 µg/mL,8 µg/mL,1 µg/mL,> 500 µg/mL,8 µg/mL,2 µg/mL,1 µg/mL,16 µg/mL,31.2 µg/mL,1 µg/mL,Cc1cc2oc(=O)cc(CN=[N+]=[N-])c2cc1S(=O)(=O)Nc1cccc2ccccc12
1 µg/mL,16 µg/mL,250 µg/mL,16 µg/mL,4 µg/mL,250 µg/mL,16 µg/mL,125 µg/mL,31.2 µg/mL,31.2 µg/mL,62.5 µg/mL,1 µg/mL,Cc1ccc(NS(=O)(=O)c2cc3c(CN=[N+]=[N-])cc(=O)oc3cc2C)c([N+](=O)[O-])c1
4 µg/mL,16 µg/mL,4 µg/mL,125 µg/mL,31.2 µg/mL,125 µg/mL,16 µg/mL,8 µg/mL,4 µg/mL,2 µg/mL,2 µg/mL,2 µg/mL,Cc1cc([N+](=O)[O-])ccc1NS(=O)(=O)c1cc2c(CN=[N+]=[N-])cc(=O)oc2cc1C
